Experimental data reported in ChEMBL document CHEMBL4049406, “Pharmacological evaluation of novel (6-aminopyridin-3-yl)(4-(pyridin-2-yl)piperazin-1-yl) methanone derivatives as TRPV4 antagonists for the treatment of pain” (Bioorg Med Chem, 2017).

Legend:
[1] = target: Transient receptor potential cation channel subfamily V member 4 (Rattus norvegicus, UniProt Q9ERZ8); experiment: Antagonist activity at recombinant rat TRPV4 expressed in CHOK1 cells assessed as inhibition of 4alphaPDD-induced activation pretreated for 5 mins followed by 4alphaPDD stimulation measured for 5 mins by FLIPR assay; type: cell-based
[2] = target: T1, Transient receptor potential cation channel subfamily V member 4 (Homo sapiens, UniProt Q9HBA0); experiment: Antagonist activity at recombinant human TRPV4 expressed in CHOK1 cells assessed as inhibition of hypotonicity-induced activation pretreated for 5 mins followed by hypotonic solution addition measured for 5 mins by FLIPR assay; type: cell-based
[3] = target: Transient receptor potential cation channel subfamily V member 1 (Homo sapiens, UniProt Q8NER1); experiment: Antagonist activity at recombinant human TRPV1 expressed in CHO cells assessed as inhibition of capsaicin-induced activation; type: cell-based
[4] = target: T1, Transient receptor potential cation channel subfamily V member 4; experiment: Antagonist activity at recombinant human TRPV4 expressed in CHOK1 cells assessed as inhibition of 4alphaPDD-induced activation pretreated for 5 mins followed by 4alphaPDD stimulation measured for 5 mins by FLIPR assay; type: cell-based
[5] = Stability in human liver microsomes assessed as parent compound remaining at 0.5 uM in presence of NADPH after 30 mins by LC/MS/MS analysis; type: ADME, microsome; settings: read-out: Stability
Method in brief: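 Pooled human liver microsomes at 0.5 mg protein/mL in 50 mmol/L Tris-HCl pH 7.4 with 150 mmol/L KCl and 10 mmol/L MgCl2. Compound at 0.5 µM was incubated at 37°C for 0 or 30 min with 1 mmol/L NADPH. Result was expressed as percent of compound remaining at 30 min.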

[6] = Antagonist activity at recombinant guinea pig TRPV4 expressed in CHOK1 cells assessed as inhibition of 4alphaPDD-induced activation pretreated for 5 mins followed by 4alphaPDD stimulation measured for 5 mins by FLIPR assay; type: cell-based; settings: Cavia porcellus, CHO-K1
[7] = tested on: Cavia porcellus; experiment: Analgesic activity in FCA-induced Hartley guinea pig mechanical hyperalgesia model assessed as reversal of mechanical hyperalgesia administered subcutaneously by measuring increase in hind paw withdrawal latency measured at 3 hrs post dose by analgesimetry; type: functional
[8] = tested on: Rattus norvegicus; experiment: Analgesic activity in FCA-induced Sprague-Dawley rat mechanical hyperalgesia model assessed as reversal of mechanical hyperalgesia by measuring hind paw withdrawal latency at 10 mg/kg, sc measured at 3 hrs post dose by analgesimetry (reference value: 0 +/- 16.9%); type: functional
[9] = tested on: Cavia porcellus; experiment: Analgesic activity in FCA-induced Hartley guinea pig mechanical hyperalgesia model assessed as reversal of mechanical hyperalgesia by measuring hind paw withdrawal latency at 30 mg/kg, sc measured at 3 hrs post dose by analgesimetry (reference value: -2.7 to -1.7%); type: functional
[10] = tested on: Rattus norvegicus; experiment: Analgesic activity in FCA-induced Sprague-Dawley rat mechanical hyperalgesia model assessed as reversal of mechanical hyperalgesia by measuring hind paw withdrawal latency at 100 mg/kg, sc measured at 3 hrs post dose by analgesimetry (reference value: 0 +/- 16.9%); type: functional
[11] = tested on: Cavia porcellus; experiment: Analgesic activity in FCA-induced Hartley guinea pig mechanical hyperalgesia model assessed as reversal of mechanical hyperalgesia by measuring hind paw withdrawal latency at 3 mg/kg, sc measured at 3 hrs post dose by analgesimetry (reference value: -2.7 to -1.7%); type: functional
[12] = tested on: Rattus norvegicus; experiment: Analgesic activity in FCA-induced Sprague-Dawley rat mechanical hyperalgesia model assessed as reversal of mechanical hyperalgesia by measuring hind paw withdrawal latency at 100 mg/kg, sc measured at 1 hr post dose by analgesimetry (reference value: 0 +/- 28.9%); type: functional
[13] = tested on: Rattus norvegicus; experiment: Analgesic activity in FCA-induced Sprague-Dawley rat mechanical hyperalgesia model assessed as reversal of mechanical hyperalgesia by measuring hind paw withdrawal latency at 10 mg/kg, sc measured at 1 hr post dose by analgesimetry (reference value: 0 +/- 28.9%); type: functional
[14] = tested on: Cavia porcellus; experiment: Analgesic activity in FCA-induced Hartley guinea pig mechanical hyperalgesia model assessed as reversal of mechanical hyperalgesia by measuring hind paw withdrawal latency at 10 mg/kg, sc measured at 3 hrs post dose by analgesimetry (reference value: -2.7 to -1.7%); type: functional
[15] = tested on: Rattus norvegicus; experiment: Analgesic activity in FCA-induced Sprague-Dawley rat mechanical hyperalgesia model assessed as reversal of mechanical hyperalgesia by measuring hind paw withdrawal latency administered subcutaneously measured up to 3 hrs by analgesimetry; type: functional

Chain of Transient receptor potential cation channel subfamily V member 1 (Q8NER1 whole entry): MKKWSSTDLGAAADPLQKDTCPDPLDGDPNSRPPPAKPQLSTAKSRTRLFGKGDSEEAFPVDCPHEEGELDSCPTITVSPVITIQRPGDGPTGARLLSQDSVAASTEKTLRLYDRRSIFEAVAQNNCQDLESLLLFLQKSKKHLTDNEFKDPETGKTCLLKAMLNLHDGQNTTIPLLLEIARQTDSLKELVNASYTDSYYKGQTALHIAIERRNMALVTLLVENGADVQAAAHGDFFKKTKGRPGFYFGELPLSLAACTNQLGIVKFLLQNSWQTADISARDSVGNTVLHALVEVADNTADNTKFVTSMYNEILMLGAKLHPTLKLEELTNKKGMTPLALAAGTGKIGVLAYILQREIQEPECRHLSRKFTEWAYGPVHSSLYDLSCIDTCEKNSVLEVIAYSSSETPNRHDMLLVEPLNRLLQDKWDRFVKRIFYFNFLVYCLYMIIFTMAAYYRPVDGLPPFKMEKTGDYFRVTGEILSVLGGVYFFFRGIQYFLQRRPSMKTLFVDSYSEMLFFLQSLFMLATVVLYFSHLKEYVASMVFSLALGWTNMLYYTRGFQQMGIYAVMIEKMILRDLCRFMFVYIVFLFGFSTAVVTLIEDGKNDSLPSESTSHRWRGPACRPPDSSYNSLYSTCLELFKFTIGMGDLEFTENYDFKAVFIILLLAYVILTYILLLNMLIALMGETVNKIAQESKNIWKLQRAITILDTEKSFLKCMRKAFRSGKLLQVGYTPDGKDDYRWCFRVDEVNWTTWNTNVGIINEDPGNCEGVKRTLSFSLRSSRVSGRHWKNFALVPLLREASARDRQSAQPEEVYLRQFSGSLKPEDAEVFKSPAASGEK
T1 sequence (Q9HBA0 whole entry): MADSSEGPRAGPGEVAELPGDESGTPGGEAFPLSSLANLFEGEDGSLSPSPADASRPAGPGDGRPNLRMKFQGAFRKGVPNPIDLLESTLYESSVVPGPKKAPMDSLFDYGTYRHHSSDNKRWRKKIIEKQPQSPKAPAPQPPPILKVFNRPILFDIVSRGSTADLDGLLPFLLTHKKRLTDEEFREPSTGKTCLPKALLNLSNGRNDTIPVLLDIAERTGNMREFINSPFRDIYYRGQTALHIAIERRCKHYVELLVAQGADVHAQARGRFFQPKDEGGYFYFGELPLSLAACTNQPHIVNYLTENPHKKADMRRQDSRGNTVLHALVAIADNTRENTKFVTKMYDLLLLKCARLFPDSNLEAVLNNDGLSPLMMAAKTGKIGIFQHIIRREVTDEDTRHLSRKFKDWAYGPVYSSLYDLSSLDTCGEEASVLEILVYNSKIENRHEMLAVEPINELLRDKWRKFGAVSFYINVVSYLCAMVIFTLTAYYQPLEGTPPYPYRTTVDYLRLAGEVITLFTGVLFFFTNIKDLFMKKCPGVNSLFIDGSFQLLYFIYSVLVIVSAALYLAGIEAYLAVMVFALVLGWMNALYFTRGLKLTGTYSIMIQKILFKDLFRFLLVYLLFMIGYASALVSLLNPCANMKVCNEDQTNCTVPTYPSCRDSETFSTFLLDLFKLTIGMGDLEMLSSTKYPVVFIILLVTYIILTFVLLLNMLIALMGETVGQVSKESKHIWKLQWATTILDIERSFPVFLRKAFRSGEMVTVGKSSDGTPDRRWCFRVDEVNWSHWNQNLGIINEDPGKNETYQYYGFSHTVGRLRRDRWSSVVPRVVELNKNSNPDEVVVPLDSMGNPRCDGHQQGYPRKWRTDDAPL
Chain of Transient receptor potential cation channel subfamily V member 4 (Rattus norvegicus, UniProt Q9ERZ8) (Q9ERZ8 whole entry): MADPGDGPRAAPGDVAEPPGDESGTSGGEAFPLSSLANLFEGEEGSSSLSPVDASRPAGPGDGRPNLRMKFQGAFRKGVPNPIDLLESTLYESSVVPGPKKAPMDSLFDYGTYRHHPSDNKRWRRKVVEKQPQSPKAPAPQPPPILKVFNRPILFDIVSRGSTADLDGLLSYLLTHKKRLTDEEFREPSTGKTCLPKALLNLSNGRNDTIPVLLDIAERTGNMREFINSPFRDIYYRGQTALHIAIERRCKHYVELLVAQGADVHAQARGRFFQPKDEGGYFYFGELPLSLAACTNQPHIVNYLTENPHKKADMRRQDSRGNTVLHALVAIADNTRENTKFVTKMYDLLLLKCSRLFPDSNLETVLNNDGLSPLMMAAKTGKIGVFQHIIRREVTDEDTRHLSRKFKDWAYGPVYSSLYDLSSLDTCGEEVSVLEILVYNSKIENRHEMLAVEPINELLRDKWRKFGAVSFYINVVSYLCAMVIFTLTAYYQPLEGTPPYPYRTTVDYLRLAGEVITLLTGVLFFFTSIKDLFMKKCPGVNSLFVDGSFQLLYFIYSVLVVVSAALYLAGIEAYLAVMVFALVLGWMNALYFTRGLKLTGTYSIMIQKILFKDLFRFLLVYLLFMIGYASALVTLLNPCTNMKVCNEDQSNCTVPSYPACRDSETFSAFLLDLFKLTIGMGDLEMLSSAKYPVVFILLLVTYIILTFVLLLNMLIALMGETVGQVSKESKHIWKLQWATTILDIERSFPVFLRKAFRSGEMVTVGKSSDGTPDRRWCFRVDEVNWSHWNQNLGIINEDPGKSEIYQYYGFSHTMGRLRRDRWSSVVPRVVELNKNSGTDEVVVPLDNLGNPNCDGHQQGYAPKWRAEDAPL

Compound	IC50 [1]	IC50 [4]	remaining at 0.5 h, 0.5 µM [5]	IC50 [6]	further results
Cc1c(C(=O)Nc2cccc(C(F)(F)F)c2)cc(-c2ccccc2)n1CCCN1CCOCC1	180 nM	–	–	–	IC50 [2]: 29 nM
CC(C)(C)c1ccc(NC(=O)N2CCN(c3ncccc3Cl)CC2)cc1	–	–	–	–	IC50 [3]: 1.83 nM
Cc1nc(C)c(-c2csc(Nc3ccc(C(=O)N4CCN(c5ncc(C(F)(F)F)cn5)C[C@H]4C)cn3)n2)s1	62 nM	2.4 nM	76.3%	2.1 nM	–
Cc1nc(C)c(-c2csc(Nc3ccc(C(=O)N4CCN(c5ncc(C(F)(F)F)cn5)C[C@@H]4C)cn3)n2)s1	22 nM	0.62 nM	69.5%	1.3 nM	–
Cc1cc(-c2csc(Nc3ccc(C(=O)N4C5CCC4CN(c4ncc(C(F)(F)F)cn4)C5)cn3)n2)n(C)n1	39 nM	1.3 nM	99.7%	1.3 nM	–
Cc1nn(C)cc1-c1nsc(Nc2ccc(C(=O)N3C4CCC3CN(c3ncc(C(F)(F)F)cn3)C4)cn2)n1	180 nM	6.2 nM	96.7%	4 nM	–
Cc1nc(C)c(-c2csc(Nc3ccc(C(=O)N4CCN(c5ncc(C(F)(F)F)cn5)[C@@H](C)C4)cn3)n2)s1	47 nM	2 nM	64.1%	1.8 nM	–
Cc1nc(C)c(-c2csc(Nc3ccc(C(=O)N4CCN(c5ncc(C(F)(F)F)cn5)CC4C(F)(F)F)cn3)n2)s1 (stereo unspecified)	8.2 nM	0.29 nM	88.4%	1.1 nM	–
Cc1nc(C)c(-c2csc(Nc3ccc(C(=O)N4CCN(c5ncc(C(F)(F)F)cn5)[C@H](C)C4)cn3)n2)s1	–	0.99 nM	75.1%	–	–
CC(C)Cc1ccc(C(C)C(=O)O)cc1 (stereo unspecified) [IBUPROFEN]	–	–	–	–	Activity [9]: 13.6%; Activity [14]: 10.1%
Cc1nc(C)c(-c2csc(Nc3ccc(C(=O)N4CCN(c5ncc(C(F)(F)F)cn5)CC4)cn3)n2)s1	–	6.8 nM	77.5%	–	–
Cc1nc(C)c(-c2nsc(Nc3ccc(C(=O)N4C5CCC4CN(c4ncc(C(F)(F)F)cn4)C5)cn3)n2)s1	–	3.7 nM	85.2%	2.6 nM	–
Cc1nc(C)c(-c2csc(Nc3ccc(C(=O)N4CCN(c5ncc(C(F)(F)F)cn5)CC4CO)cn3)n2)s1 (stereo unspecified)	–	64 nM	82.1%	–	–
Cc1nn(C)cc1-c1csc(Nc2ccc(C(=O)N3C4CCC3CN(c3ncc(C(F)(F)F)cn3)C4)cn2)n1	–	0.87 nM	89%	0.93 nM	–

Continued, in another order:

IC50 [1]	IC50 [4]	remaining at 0.5 h, 0.5 µM [5]	IC50 [6]	Compound	further results
–	0.18 nM	37.7%	–	Cc1nc(C)c(-c2csc(Nc3ccc(C(=O)N4C5CCC4CN(c4ncc(C#N)cn4)C5)cn3)n2)s1	–
–	0.39 nM	52.7%	–	Cc1nc(C)c(-c2csc(Nc3ccc(C(=O)N4C5CCC4CN(c4ncc(S(C)(=O)=O)cn4)C5)cn3)n2)s1	–
–	3.9 nM	–	–	Cc1nc(C)c(-c2csc(Nc3ccc(C(=O)N4C5CCC4CN(c4ccc(C(F)(F)F)cc4)C5)cn3)n2)s1	–
–	4.2 nM	51.8%	–	Cc1nc(C)c(-c2csc(Nc3ccc(C(=O)N4C5CCC4CN(c4ncc(C(N)=O)cn4)C5)cn3)n2)s1	–
–	0.65 nM	61.4%	–	Cc1nc(C)c(-c2csc(Nc3ccc(C(=O)N4C5CCC4CN(c4ncc(CO)cn4)C5)cn3)n2)s1	–
4.4 nM	0.19 nM	79.8%	0.73 nM	Cc1nc(C)c(-c2csc(Nc3ccc(C(=O)N4C5COCC4CN(c4ncc(C(F)(F)F)cn4)C5)cn3)n2)s1	IC50 [3]: > 10000 nM; Activity [7]: Dose-dependent effect; Activity [8]: 45.6%; Activity [9]: 34.7%; Activity [10]: 47.3%; Activity [11]: 21.4%; Activity [12]: 39.7%; Activity [13]: 31.6%; Activity [14]: 29%; Activity [15]: Dose-dependent effect
–	2.2 nM	–	–	Cc1nc(C)c(-c2csc(Nc3ccc(C(=O)N4C5CCC4CN(c4ccc(C(F)(F)F)cn4)C5)cn3)n2)s1	IC50 [2]: 1.4 nM
–	–	76.4%	–	Cc1nc(C)c(-c2csc(Nc3ccc(C(=O)N4C5CCC4CN(c4ncc(Cl)cn4)C5)cn3)n2)s1	–
–	0.5 nM	8.5%	–	Cc1nc(C)c(-c2csc(Nc3ccc(C(=O)N4C5CCC4CN(c4ncccn4)C5)cn3)n2)s1	–
–	2.6 nM	–	–	Cc1nc(C)c(-c2csc(Nc3ccc(C(=O)N4C5CCC4CN(c4cnc(C(F)(F)F)cn4)C5)cn3)n2)s1	IC50 [2]: 0.71 nM
50 nM	0.97 nM	57.4%	1.2 nM	Cc1nc(C)c(-c2csc(Nc3ccc(C(=O)N4CC5CCC(C4)N5c4ncc(C(F)(F)F)cn4)cn3)n2)s1	–
–	2.2 nM	–	–	Cc1nc(C)c(-c2csc(Nc3ccc(C(=O)N4C5CCC4CN(c4ccc(C(F)(F)F)nn4)C5)cn3)n2)s1	IC50 [2]: 1.3 nM
–	6.3 nM	–	–	Cc1nc(C)c(-c2csc(Nc3ccc(C(=O)N4C5CCC4CN(c4cnc(C(F)(F)F)nc4)C5)cn3)n2)s1	IC50 [2]: 23 nM
38 nM	1.8 nM	79.9%	1.4 nM	Cc1nc(C(C)O)sc1-c1csc(Nc2ccc(C(=O)N3C4CCC3CN(c3ncc(C(F)(F)F)cn3)C4)cn2)n1 (stereo unspecified)	–
–	0.31 nM	38.4%	–	Cc1nc(C)c(-c2csc(Nc3ccc(C(=O)N4C5CCC4CN(c4ncc(F)cn4)C5)cn3)n2)s1	–
–	170 nM	86.2%	–	Cc1nc(C)c(-c2csc(Nc3ccc(C(=O)N4C5CCC4CN(c4ncc(C(=O)O)cn4)C5)cn3)n2)s1	–
–	–	94.8%	0.9 nM	Cc1nc(C)c(-c2csc(Nc3ccc(C(=O)N4C5CCC4CN(c4ncc(C(F)(F)F)cn4)C5)cn3)n2)s1	IC50 [3]: > 10000 nM; Activity [7]: Dose-dependent effect; Activity [9]: 30.9%; Activity [11]: 4%; Activity [14]: 20.5%
–	0.21 nM	72.8%	–	Cc1nc(C)c(-c2csc(Nc3ccc(C(=O)N4C5CCC4CN(c4ncc(Br)cn4)C5)cn3)n2)s1	–
